# Assay results taken from ChEMBL document CHEMBL1140072, “Discovery of novel and cardioselective diltiazem-like calcium channel blockers via virtual screening” (J Med Chem, 2008).
# Columns and labels:
# [1] = Negative inotropic activity in guinea pig left atrium assessed as decrease in atrial tension at 100 uM relative to control; assay type: functional, tissue-based, Cavia porcellus, Cardiac atrium; parameters: scale not given: the % may be the effect or the level left
# [2] = Negative inotropic activity in guinea pig left atrium assessed as decrease in atrial tension relative to control; assay type: functional, tissue-based; conditions: Cavia porcellus, Cardiac atrium
# Aorta [3] = test: Vasorelaxant activity in K+-depolarized guinea pig aorta assessed as inhibition of calcium-induced contraction at 100 uM; assay type: functional; conditions: Cavia porcellus
# [4] = Negative chronotropic activity in guinea pig spontaneously beating right atrium assessed as decrease in atrial rate at 100 uM relative to control; assay type: functional, tissue-based, Cavia porcellus, Cardiac atrium; parameters: scale not given: the % may be the effect or the level left
# [5] = Negative chronotropic activity in guinea pig spontaneously beating right atrium assessed as decrease in atrial rate at 100 uM relative to control; parameters: scale not given: the % may be the effect or the level left
# [6] = Dissociation constant, pKa of the compound; assay type: physicochemical
# Procedure, shortened: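 pKa values are calculated in silico, not measured experimentally.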
# [7] = Negative inotropic activity in guinea pig left atrium assessed as decrease in atrial tension at 5 uM relative to control; assay type: functional, Cavia porcellus, Cardiac atrium; parameters: scale not given: the % may be the effect or the level left
# [8] = Negative inotropic activity in guinea pig left atrium assessed as decrease in atrial tension at 10 uM relative to control; assay type: functional, Cavia porcellus, Cardiac atrium; parameters: scale not given: the % may be the effect or the level left
# Ileum [9] = test: Vasorelaxant activity in K+-depolarized guinea pig ileum longitudinal smooth muscle assessed as inhibition of calcium-induced contraction; assay type: functional, tissue-based; conditions: Cavia porcellus
# [10] = Negative chronotropic activity in guinea pig spontaneously beating right atrium assessed as decrease in atrial rate at 5 uM relative to control; assay type: functional, Cavia porcellus, Cardiac atrium; parameters: scale not given: the % may be the effect or the level left
# Ileum [11] = test: Vasorelaxant activity in K+-depolarized guinea pig ileum longitudinal smooth muscle assessed as inhibition of calcium-induced contraction at 1 uM; assay type: functional; conditions: Cavia porcellus
# [12] = biological target: Voltage-gated L-type calcium channel (Rattus norvegicus, UniProt P22002+Q02485+P27732); test: Displacement of [3H]diltiazem from L-type calcium channel in Sprague-Dawley rat cardiac myocytes; assay type: cell-based
# Procedure, shortened: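 Rat cardiomyocyte preparation. [3H]diltiazem at 5 nM is incubated with test compound at increasing concentrations from 0.1 nM to 100 µM. The readout is the inhibition of [3H]diltiazem binding to the benzothiazepine site.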
# Ileum [13] = test: Vasorelaxant activity in K+-depolarized guinea pig ileum longitudinal smooth muscle assessed as inhibition of calcium-induced contraction at 100 uM; assay type: functional; conditions: Cavia porcellus
# [14] = Negative inotropic activity in guinea pig left atrium assessed as decrease in atrial tension at 50 uM relative to control; assay type: functional, tissue-based, Cavia porcellus, Cardiac atrium; parameters: scale not given: the % may be the effect or the level left
# [15] = Negative chronotropic activity in guinea pig spontaneously beating right atrium assessed as decrease in atrial rate at 10 uM relative to control; assay type: functional, Cavia porcellus, Cardiac atrium; parameters: scale not given: the % may be the effect or the level left
# [16] = Negative inotropic activity in guinea pig left atrium assessed as decrease in atrial tension at 1 uM relative to control; assay type: functional, Cavia porcellus, Cardiac atrium; parameters: scale not given: the % may be the effect or the level left
# Ileum [17] = test: Vasorelaxant activity in K+-depolarized guinea pig ileum longitudinal smooth muscle assessed as inhibition of calcium-induced contraction at 50 uM; assay type: functional; conditions: Cavia porcellus
# L-type calcium channel = L-type calcium channel (Rattus norvegicus, UniProt P22002+P27732+Q02485); test: Displacement of [3H]diltiazem from L-type calcium channel in Sprague-Dawley rat cardiac myocytes at 10 uM; assay type: cell-based; conditions: probe [3H]diltiazem, read-out: Activity
# Aorta [18] = test: Vasorelaxant activity in K+-depolarized guinea pig aorta assessed as inhibition of calcium-induced contraction at 50 uM; assay type: functional; conditions: Cavia porcellus
# Ileum [19] = test: Vasorelaxant activity in K+-depolarized guinea pig ileum longitudinal smooth muscle assessed as inhibition of calcium-induced contraction at 10 uM; assay type: functional; conditions: Cavia porcellus
SMILES,EC50 [2] [nM],IC50 (Ileum [9]) [nM],Activity [1] [%],inhibition at 100 µM (Aorta [3]) [%],Activity [4] [%],inhibition at 100 µM (Ileum [13]) [%],also measured
COc1cc2c(cc1OC)[C@H]1CC(=O)[C@H]3CCC[C@H]3N1CC2,2170,–,64,3,4,–,–
Cc1cc(C(C)(C)C)cc(C)c1NC(=O)CN1CCOCC1,840,–,–,26,29,–,Activity [8]: 87%
COc1ccc(Cl)cc1NC(=O)N1CCN(C)CC1,340,–,–,7,10,44,Activity [14]: 67%
CCO[C@]1(c2ccc(Br)cc2)SC=C(C)n2c1noc2=O,70,–,–,11,–,3,Activity [15]: 16%; Activity [16]: 58%
CN1CCN(S(=O)(=O)c2cccc3cccnc23)CC1,450,–,–,18,–,28,Activity [5]: 19%; inhibition at 10 µM (L-type calcium channel): 60%; Activity [8]: 84%
O=C(COc1ccccc1Cl)N1CCNCC1,520,–,–,1,3,–,Activity [14]: 60%
CCc1c(C)cc(C)cc1OC[C@@H](O)CNC(C)C,3590,–,–,30,40,–,Activity [14]: 76%
O=S(=O)(c1cccc2c(Cl)cccc12)N1CCCNCC1,430,–,98,–,–,–,Activity [5]: 46%; inhibition at 50 µM (Aorta [18]): 43%; inhibition at 10 µM (Ileum [19]): 40%
O=S(=O)(c1ccc(Cl)cc1)N(C1CCNCC1)C1CC1,310,14100,–,19,–,–,Activity [5]: 64%; inhibition at 50 µM (Ileum [17]): 89%; Activity [14]: 76%
CC(C)NC[C@@H](O)COc1cccc2ccccc12 [DEXPROPRANOLOL],–,–,–,36,–,74,Activity [5]: 26%; Activity [14]: 92%

# More lines, main results first:
EC50 [2] [nM],IC50 (Ileum [9]) [nM],SMILES,Activity [1] [%],inhibition at 100 µM (Aorta [3]) [%],Activity [4] [%],inhibition at 100 µM (Ileum [13]) [%],also measured
840,–,Cc1ccccc1CC(=O)c1ccc(O)c(CN(C)C)c1O,–,4,–,–,Activity [5]: 48%; pKa [6]: 10.7; Activity [7]: 78%
6260,–,COc1ccc(CN(CCN(C)C)c2ccccn2)cc1 [PYRILAMINE],81,23,47,–,–
790,110,COc1ccc([C@@H]2Sc3ccccc3N(CCN(C)C)C(=O)[C@@H]2OC(C)=O)cc1 [DILTIAZEM],–,88,–,–,EC30 [2]: 70 nM; IC50 [2]: 2600 nM; Activity [10]: 94%; inhibition at 1 µM (Ileum [11]): 98%; Activity [8]: 78%
350,20200,CN(C)CCNC(=O)c1cc2ccccc2cc1O,90,13,35,61,Ki [12]: 450 nM
1110,3280,CN(Cc1ccccc1)Cc1ccnc(Br)c1O,70,2,6,–,inhibition at 50 µM (Ileum [17]): 57%
730,16500,CC(C)(CNC(=S)Nc1ccccc1)N1CCOCC1,94,20,10,76,–
250,9340,CN(C)CCOC(c1ccc(Cl)cc1)c1ccccn1 (configuration not stated) [CARBINOXAMINE],76,28,48,–,EC30 [2]: 480 nM; Ki [12]: 1080 nM; inhibition at 50 µM (Ileum [17]): 62%
1050,–,CCOc1ccc(NC(=O)CCN(CC)CC)cc1,79,11,30,–,–
300,20300,CN(C)CCNc1cc(-c2cccnc2)nc2ccccc12,–,5,4,72,Activity [7]: 76%
250,–,CCN(CC)CCOc1ccc2ccc(=O)oc2c1,–,14,28,22,Activity [8]: 67%
970,18400,COc1ccccc1NC(=O)OCC1CCCCN1C (configuration not stated),87,10,17,73,–
